Experimental data reported in paper PMC8458252 (Circulation. Heart failure, 2021).
Blank lines part the entries; values can stand above or below the compound they belong to.

Tests used:
[1] = Plasma pharmacokinetics after single oral dose in HFrEF patients; assay type: in vivo, human
In short: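 After a single oral liquid dose (10, 30 or 90 mg) in fasted HFrEF patients, plasma was drawn pre-dose and at 5, 15, 30, 45, 90 and 120 min on Day 1, and again on Day 5. Parameters: AUC 0–2 h, Cmax, Tmax, lag time. Half-life was estimated from Day 5 levels relative to peak. Data analysed by two-way repeated-measures ANOVA.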

HFrEF patients [2] = experiment: Supine and orthostatic blood pressure and heart rate in HFrEF patients; assay type: in vivo, human
In short: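 Fasted HFrEF patients were randomised 3:1 to one oral liquid dose (10, 30 or 90 mg) or placebo. Supine BP and HR were taken by automated cuff every 10 min from 30 min pre-dose to 120 min post-dose, then every 30 min to 5 h. Orthostatic readings were taken at 60 ± 5 and 240 ± 15 min and on Day 5, after 1, 3 and 5 min standing. Time course versus placebo by ANCOVA; orthostatic change by ANOVA.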

HFrEF patients [3] = experiment: Echo-Doppler hemodynamics, baseline versus 2 hours post-dose, in HFrEF patients; assay type: in vivo, human
In short: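 Single oral dose (10, 30 or 90 mg, or placebo; randomised 3:1; n=9/dose) in fasted HFrEF patients. Transthoracic 2D Doppler echo at baseline and 120 ± 15 min, read blinded in a core lab. Cuff BP/HR taken at imaging. Outputs: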

HFrEF patients [4] = experiment: Tolerability / adverse events in HFrEF patients; assay type: in vivo, human
In short: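 In a blinded, placebo-controlled study, stable HFrEF patients on guideline therapy were randomised 3:1 in sequential cohorts. Each received one oral liquid dose (10, 30 or 90 mg) or placebo after an ≥8 h fast. Monitoring ran 5 h post-dose, with a follow-up visit on Day 5 ± 1 (exam, ECG, blood and urine labs). Adverse events were recorded at each visit per protocol.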

HFrEF patients [5] = experiment: 12-lead ECG QTc and Holter arrhythmia monitoring in HFrEF patients; assay type: in vivo, human
In short: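 HFrEF patients fasted ≥8 h took one oral liquid dose of test compound (10, 30 or 90 mg) or placebo, randomised 3:1. 12-lead ECG at baseline, 120 ± 15 min post-dose and Day 5 ± 1. Continuous bedside telemetry plus Holter recording. Holter gave hourly supraventricular and ventricular runs and ectopic-beat burden versus pre-dose.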

[6] = system: plasma cGMP and cAMP levels; experiment: Plasma cAMP and cGMP by LC/MS/MS in HFrEF patients; assay type: in vivo, human; details: baseline versus 2 hours after dosing
In short: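 HFrEF patients received one oral dose of test compound (10, 30 or 90 mg) or placebo. Plasma was sampled at baseline and 2 h post-dose and stored frozen. cAMP and cGMP were measured by a validated LC/MS/MS method with quantitation limits of 20 to 5000 […].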

PDE1A = details: read-out: IC50 for PDE1A; cited from earlier work
PDE1C = details: read-out: IC50 for PDE1C; cited from earlier work
PDE3 = details: cited from earlier work
PDE5 = details: cited from earlier work
PDE1 = details: cited from earlier work
rats = details: cited from earlier work

drug level as % of peak concentration ([1]; after five days, at each dose): 2-3%
time at which peak concentration was achieved ([1]; after oral dosing): ≤ 45 min
half-life ([1]; human, plasma, oral): ~22 h
Tmax ([1]; human, plasma, po, 90 mg): 0.75 to 1.1 h
Compound: CN1C(=O)c2c(nn(Cc3ccc(-c4cccc(F)n4)cc3)c2Nc2ccccc2)N2C1=N[C@@H]1CCC[C@@H]12 [ITI-214]
diastolic BP change (HFrEF patients [2]; over 2 hours post-dose, each dose): declined
increase in heart rate (HFrEF patients [2]; single oral dose 10-90 mg): 5-9 bpm
orthostatic SBP changes versus placebo (HFrEF patients [2]; upon standing): No SBP changes were significantly different
median change in PWRi (mean LV power index) (HFrEF patients [3]; 10 mg, baseline to 120 minutes): 0.018 (IQR 0.122) Watts/mL^2·10^4
median rise in cardiac output (HFrEF patients [3]; 10 mg, baseline to 120 minutes): 0.717 L/min
E/E’ (HFrEF patients [3]; 30 mg): small rise
change in systemic vascular resistance (HFrEF patients [3]; 30 mg, baseline to 120 minutes): −564 dynes·s/cm^−5
median change in PWRi (mean LV power index) (HFrEF patients [3]; 30 mg, baseline to 120 minutes): 0.143 (IQR 0.154) Watts/mL^2·10^4
median rise in cardiac output (HFrEF patients [3]; 30 mg, baseline to 120 minutes): 0.830 L/min
change in systemic vascular resistance (HFrEF patients [3]; 90 mg, baseline to 120 minutes): −370 dynes·s/cm^−5
median change in PWRi (mean LV power index) (HFrEF patients [3]; 90 mg, baseline to 120 minutes): 0.083 (IQR 0.126) Watts/mL^2·10^4
median rise in cardiac output (HFrEF patients [3]; 90 mg, baseline to 120 minutes): 0.666 L/min
percent increase in cardiac output (HFrEF patients [3]; 90 mg, pre versus post dose): 18%
percent increase in mPWRi (HFrEF patients [3]; 90 mg, pre versus post dose): 33%
total LV afterload (Ea) (HFrEF patients [3]; all doses): significantly reduced
end-diastolic volume (HFrEF patients [3]; baseline to 120 minutes): little effect
isovolumic relaxation time (HFrEF patients [3]; baseline to 120 minutes): little effect
feeling hot, share of subjects (HFrEF patients [4]; 27 subjects treated): 7%
headache, share of subjects (HFrEF patients [4]; 27 subjects treated): 7%
hypotension, share of subjects (HFrEF patients [4]; 27 subjects treated): 11%
orthostatic hypotension, share of subjects (HFrEF patients [4]; 27 subjects treated): 11%
parosmia, share of subjects (HFrEF patients [4]; 27 subjects treated): 15%
taste disorder, share of subjects (HFrEF patients [4]; 27 subjects treated): 7%
subjects with mild adverse events (HFrEF patients [4]; all ITI-214 doses): 11 of the 27 subjects
serious adverse events (HFrEF patients [4]; any time in the study): no serious adverse events
tolerability (HFrEF patients [4]; single dose): well-tolerated
change in QTc (HFrEF patients [5]; 10 mg, 120 minutes post-dose versus baseline): 1 ± 9 ms
change in QTc (HFrEF patients [5]; 10 mg, Day 5 versus baseline): -13 ± 17 ms
change in QTc (HFrEF patients [5]; 30 mg, 120 minutes post-dose versus baseline): -4 ± 18 ms
change in QTc (HFrEF patients [5]; 30 mg, Day 5 versus baseline): -19 ± 22 ms
change in QTc (HFrEF patients [5]; 90 mg, 120 minutes post-dose versus baseline): -4 ± 24 ms
change in QTc (HFrEF patients [5]; 90 mg, Day 5 versus baseline): -16 ± 19 ms
arrhythmia outcomes (Holter) (HFrEF patients [5]; compared to pre-dosing): no clinical change
plasma cAMP level [6]: did not significantly change
plasma cGMP level [6]: did not significantly change
IC50 (PDE1A): 0.035 nM
IC50 (PDE1C): 0.035 nM
selectivity for PDE1 over PDE3 (PDE3): 94,000 fold
selectivity for PDE1 over PDE5 (PDE5): 19,000 fold
potency relative to either Lu-compound (more potent) (PDE1; versus LuAF41228 and LuAF58027): > 1000 x

Compound: CCC(CC)Nc1ncnc2c(OC)c(OC)ccc12 [LuAF41228]
lowering of blood pressure (rats): ≥ 15 mmHg

Compound: CCOC(=O)C1=C[C@]2(CC)CCCN3CCc4c(n1c1ccccc41)[C@@H]32 [vinpocetine, reference compound]
PDE1 inhibitor potency relative to ITI-214 (less potent) (PDE1): < 10^6
